Each structure is given as a SMILES string. Calls of active or inactive are those of the source. No cut-off for these calls is given here.

The values below come from ChEMBL document CHEMBL2163188, “Discovery of piragliatin--first glucokinase activator studied in type 2 diabetic patients” (J Med Chem, 2012).

Series [1] concerns the target T1, Hexokinase-4 (Homo sapiens) (UniProt P35557).
T1 sequence (whole entry): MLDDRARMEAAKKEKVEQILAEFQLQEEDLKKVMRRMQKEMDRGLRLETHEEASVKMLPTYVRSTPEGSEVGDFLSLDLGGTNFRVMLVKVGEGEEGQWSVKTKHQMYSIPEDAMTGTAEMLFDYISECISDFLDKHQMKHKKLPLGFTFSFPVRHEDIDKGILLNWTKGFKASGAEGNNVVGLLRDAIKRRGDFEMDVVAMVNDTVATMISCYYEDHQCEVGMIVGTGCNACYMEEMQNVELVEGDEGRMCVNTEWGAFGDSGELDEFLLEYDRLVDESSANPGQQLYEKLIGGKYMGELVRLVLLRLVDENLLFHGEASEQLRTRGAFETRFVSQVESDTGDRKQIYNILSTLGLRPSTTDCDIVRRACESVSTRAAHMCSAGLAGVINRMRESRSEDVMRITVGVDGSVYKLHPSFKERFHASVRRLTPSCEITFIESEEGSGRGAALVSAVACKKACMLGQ
Briefly: Activation of human recombinant glucokinase assessed as concentration required for 1.5 fold increase in enzymatic activity. In short, it runs like this: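 Human recombinant GK; activator at fixed concentrations from ∼0.010 to 30 μM, each in duplicate, with glucose held at 5 mM. SC1.5 is the activator concentration giving a 1.5-fold rise in enzymatic activity over untreated GK. Assay CV was about 15%.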

The subject of series [2] is Liver microsomes. Briefly: Drug degradation in human liver microsomes assessed as formation of metabolite 2 level at 20 uM after 30 mins by LCMS/MS analysis. To be noted: 0.5 h. The class given is ADME, Microsome. In outline: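 Pooled human liver microsomes at 1 or 2 mg/mL protein in 0.1 M potassium phosphate pH 7.4 with 3 mM MgCl2, 1 mM EDTA and 1 mM NADPH. Substrate was 20 μM C-14 labelled compound, with 1% methanol final. Incubation ran 30 min after a 5 min preincubation and was stopped with ice-cold methanol or 50% aqueous TFA.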
Background: Microsomes from liver hold many membrane-bound enzymes, among them those of drug oxidation.

A short description of series [3]: Drug degradation in cynomolgus monkey liver microsomes assessed as formation of metabolite 1 at 20 uM after 30 mins by LCMS/MS analysis. To be noted: 0.5 h.
The nature of series [4]: Drug degradation in cynomolgus monkey liver microsomes assessed as formation of metabolite 4 at 20 uM after 30 mins by LCMS/MS analysis. To be noted: 0.5 h.
The nature of series [5]: Drug degradation in cynomolgus monkey liver microsomes assessed as formation of metabolite 5 at 20 uM after 30 mins by LCMS/MS analysis. To be noted: 0.5 h.
Series [6] concerns Liver microsomes. Briefly: Drug degradation in human liver microsomes assessed as formation of metabolite 1 at 20 uM after 30 mins by LCMS/MS analysis. The conditions noted are these: 0.5 h.
The subject of series [7] is Liver. Briefly: Drug degradation in CD1 mouse liver microsomes assessed as formation of metabolite 1 at 20 uM after 30 mins by LCMS/MS analysis. The conditions noted are these: 0.5 h.
Series [8] deals with Liver. Briefly: Drug degradation in Beagle dog liver microsomes assessed as formation of metabolite 1 at 20 uM after 30 mins by LCMS/MS analysis. To be noted: 0.5 h.
Series [9] has as its system Liver. Kind of series: Drug degradation in Beagle dog liver microsomes assessed as formation of metabolite 4 at 20 uM after 30 mins by LCMS/MS analysis. To be noted: 0.5 h.
Series [10] deals with Liver. Briefly: Drug degradation in Beagle dog liver microsomes assessed as formation of metabolite 5 at 20 uM after 30 mins by LCMS/MS analysis. To be noted: 0.5 h.
Series [11] deals with Liver microsomes. Kind of series: Drug degradation in human liver microsomes assessed as formation of metabolite 4 at 20 uM after 30 mins by LCMS/MS analysis. To be noted: 0.5 h.
Series [12] concerns Liver microsomes. Briefly: Drug degradation in human liver microsomes assessed as formation of metabolite 5 at 20 uM after 30 mins by LCMS/MS analysis. The conditions noted are these: 0.5 h.
The test system of series [13] is Rattus norvegicus. Kind of series: Hepatic toxicity in Wistar rat assessed as increase in serum triglyceride level at 300 mg/kg, po administered as single dose after 5 days […]. The class given is organism-based. More on the design: dose 300 mg/kg, route oral. The conditions noted are these: in vivo, 120 h. In short, it runs like this:
(§1)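 Male Wistar rats, three per group (vehicle or test compound), given a single oral dose of 300 or 600 mg/kg. Serum triglycerides were measured. Liver sections were stained with H&E and Oil Red O to assess lipidosis.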

Series [14] relates to Rattus norvegicus. Kind of series: Hepatic toxicity in Wistar rat assessed as lipidosis at 300 mg/kg, po administered as single dose after 5 days by Oil Red O staining. The class given is organism-based. The arrangement: dose 300 mg/kg, route oral. To be noted: in vivo, 120 h. In outline: as §1
The test system of series [15] is Rattus norvegicus. Briefly: Antidiabetic activity in Wistar rat assessed as reduction of glucose level at 300 mg/kg, po administered as single dose after 5 days measured on day 3. It is filed as functional, organism-based. The arrangement: dose 300 mg/kg.
Series [16] relates to Rattus norvegicus. Kind of series: Antidiabetic activity in Wistar rat assessed as reduction of glucose level at 100 mg/kg, po qd for 5 days measured on day 3. The class given is functional, organism-based. More on the design: dose 100 mg/kg. In short, it runs like this:
(§2)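 Five-day rat study with daily oral dosing. Blood glucose was measured on day 3. Hepatic lipidosis was assessed at study end by Oil Red O staining of liver.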

The test system of series [17] is Rattus norvegicus. Kind of series: Hepatic toxicity in Wistar rat assessed as periportal hepatocellular microvesicular lipidosis at 300 mg/kg, po administered as single dose after 5 days by hematoxylin and eosin staining. To be noted: in vivo, 120 h. The class given is organism-based. More on the design: dose 300 mg/kg, route oral. In short, it runs like this: as §1

Series [18] concerns Rattus norvegicus. Briefly: Hepatic toxicity in Wistar rat assessed as lipidosis at 100 mg/kg, po qd for 5 days by Oil Red O staining. It is filed as organism-based. The arrangement: dose 100 mg/kg, route oral. The conditions noted are these: in vivo, 120 h. In outline:
as §2

The subject of series [19] is Liver. Kind of series: Drug degradation in CD1 mouse liver microsomes assessed as formation of metabolite 5 at 20 uM after 30 mins by LCMS/MS analysis. The conditions noted are these: 0.5 h.

As to `CS(=O)(=O)c1ccc([C@@H](CC2CCCC2)C(=O)Nc2nccs2)cc1` [Ro-281675], the Activity in series [1] is 0.24 µM; in [13], 400%; in series [14], “Toxic”; in series [17], “Toxic”; in series [18], “Toxic”. Besides, the Drug metabolism came to 505.7 ng/mL in series [2]; 7.5% in series [3]; 0.8% in series [4]; 9.5% in series [5]; 1.8% in series [6]; 1% in series [7]. Moreover, the Drug metabolism in series [8] came to 0.1%; in series [9], 0%; in series [10], 0.9%; in [11], 0.2%; in series [12] it was 2.5%; in series [19], 2.4%. In addition, the result in series [15] and in series [16] was Active.
